# Assay results pooled from the literature.
# Lines come from different studies, so protocols differ.
# Dihydrofolate reductase: Dihydrofolate reductase (Mycobacterium avium, UniProt O30463)
# Ephx2: Bifunctional epoxide hydrolase 2 (Ephx2, Rattus norvegicus, UniProt P80299)
Structure (SMILES),target,assay,quantity,result
CCCOc1nc(N)nc(N)c1OCCCOc1ccccc1CCC(=O)O,Dihydrofolate reductase,"enzyme activity, inhibitor",IC50,> 5000 nM
O=C(Nc1ccc(-c2ccnc3ccccc23)cc1)C1CCN(S(=O)(=O)c2ccccc2Cl)CC1,Ephx2,"enzyme activity, inhibitor, fluorescence",IC50,0.7 nM
O=C1CC[C@H](N2Cc3cc(N4CCN(CC5CCN(c6ccc([C@@H]7c8ccc(O)cc8CC[C@@H]7c7ccccc7)cc6)CC5)CC4)ccc3C2=O)C(=O)N1,"Glucocorticoid receptor (NR3C1, Homo sapiens, UniProt P04150)","ligand displacement, radioligand",IC50,83 nM
Nc1nc(N)c(OCCCOc2ccccc2CCC(=O)O)c(-c2ccc(C(F)(F)F)cc2)n1,Dihydrofolate reductase,"enzyme activity, inhibitor",IC50,67 nM
Cc1cc([C@@H](C)Nc2ccccc2C(=O)O)c2nc(N3CCC(F)(F)CC3)c(C#N)c(=O)n2c1,"Phosphatidylinositol 3-kinase catalytic subunit type 3 (PIK3C3, Homo sapiens, UniProt Q8NEB9)","enzyme activity, inhibitor, ADP detection",IC50,> 10000 nM
O=c1cc(-c2ccc(O)cc2)oc2c([C@@H]3OC[C@H](O)[C@H](O)[C@H]3O)c(O)c([C@@H]3O[C@H](CO)[C@@H](O)[C@H](O)[C@H]3O)c(O)c12,"Calcium/calmodulin-dependent protein kinase type II subunit beta (CAMK2B, Homo sapiens, UniProt Q13554)","enzyme activity, inhibitor",IC50,157000 nM
O=C(Nc1ccc(-c2ccc3cccnc3c2)cc1)C1CCN(S(=O)(=O)c2ccccc2Cl)CC1,Ephx2,"enzyme activity, inhibitor, fluorescence",IC50,8.1 nM
O=C(C=Cc1ccccc1)Nc1cc(-c2ccnc(N3CCC(O)CC3)c2)ccn1,"Estrogen receptor (ESR1, Homo sapiens, UniProt P03372)","binding, SPR",Kd,1280 nM
CN1Cc2c(N)cccc2C(=O)N1C1CCC(=O)NC1=O (stereo not shown),"Cereblon/Ikaros (Homo sapiens, UniProt Q13422+Q96SW2)","protein level, degrader, luciferase",DC50,67.2 nM
CC[C@H](NC(=O)[C@H](CS(=O)(=O)CC1CC1)N[C@@H](c1ccc(F)cc1)C(F)(F)F)C(=O)C(=O)NC1CC1,"Dipeptidyl peptidase 1 (Ctsc, Mus musculus, UniProt P97821)","enzyme activity, inhibitor, fluorescence",IC50,18000 nM
